Compounds with a hit are over-represented: about 2.9% of the library has one in this group of screens.
CAL PDZ FP-1: inhibitors of human CAL PDZ peptide binding. Q9HD26. purified CAL PDZ, TMR-peptide fluorescence polarization, 1 h. inhibition, % at 20 µM. hit rate 0.02% among 330,000. AID 504414;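 active = highest replicate inhibition of at least 40%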;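 note: plate controls were DMSO neutral control wells for no effect and unlabeled competitor peptide control wells for full effect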
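Test system: purified CerCALP PDZ construct; Compound dosing: one concentration, 20 µM compound; Also added: TMR-labelled reporter peptide T*-PRC34 bound in PDZ groove; Read-out: inhibition from polarization loss; Controls: unlabelled peptide and DMSO controls; Signal: FP readout, S and P plane fluorescence; Incubation: 1 h at RT.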
CAL PDZ FP-2: blocks peptide binding to the human CAL PDZ domain | Q9HD26 | purified CAL PDZ, TMR-peptide fluorescence polarization, 1 h | inhibition, % at 24.9 µM | hit rate 0.92% among 300,000 | AID 602252;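 active = mean inhibition of at least 30% with at least half of replicates also reaching 30%; inconclusive = no clear call, values can overlap the other calls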;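 note: 0% = DMSO neutral control and 100% = excess unlabeled competitor peptide PRC23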
S100A4 MyoIIA: S100A4-myosin IIA interaction inhibition; S100A4/TAMRA-MyoIIA peptide fluorescence polarization; inhibition, % at 10.7 µM; hit rate 0.14% among 360,000; AID 652163;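 active = mean inhibition of at least 70% across replicates, with every replicate also reaching that level; inconclusive = mean inhibition reaches 70% but some replicates fall short; inactive = mean inhibition below 70%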
Target sequence (P26447 whole entry, looked up): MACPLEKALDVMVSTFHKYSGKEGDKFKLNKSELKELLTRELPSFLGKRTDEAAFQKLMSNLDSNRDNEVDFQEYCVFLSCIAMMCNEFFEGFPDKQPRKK
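Material: S100A4 monomer protein / Buffer or medium: 50 mM HEPES pH 7.2, 10 mM CaCl2, 100 mM KCl / Times: 5 min incubation before reading / Benchmarks: neutral control DMSO, positive control TFP / Reagent: labelled myosin peptide probe, 5 nM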
SIRT5 inh: sirtuin-5 (human) deacylase inhibition; Q9NXA8; Purified SirT5, succinyl-peptide AMC, trypsin-coupled fluorescence; inhibition, % at 15 µM; hit rate 1.1% among 330,000; AID 652115; in the data active = inhibition above about 15%; inconclusive = no clear call, values can overlap the other calls
Target sequence (Q9NXA8 whole entry, looked up): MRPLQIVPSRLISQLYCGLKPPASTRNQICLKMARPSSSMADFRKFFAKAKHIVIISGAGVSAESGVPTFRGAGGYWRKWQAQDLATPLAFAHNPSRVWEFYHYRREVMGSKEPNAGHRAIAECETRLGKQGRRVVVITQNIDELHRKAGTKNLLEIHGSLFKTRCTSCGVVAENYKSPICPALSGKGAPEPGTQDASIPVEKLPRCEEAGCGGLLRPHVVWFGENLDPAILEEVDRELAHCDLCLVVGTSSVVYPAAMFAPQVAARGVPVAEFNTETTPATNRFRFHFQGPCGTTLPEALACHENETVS
ERAP1 inh: inhibitors of human ERAP1 aminopeptidase. Q9NZ08. recombinant ERAP1, Leu-AMC fluorescence, 60 min. inhibition, % at 10.7 µM. hit rate 0.15% among 340,000. AID 652197;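 active = mean replicate inhibition of at least 30%, or all replicates individually reaching that 30% level; inactive = mean below 30% and not every replicate reaching it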;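 note: 0% = neutral control wells and 100% = L-leucinethiol positive control wells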
DENV2 CPE: inhibitors of DENV2 cytopathic effect | CPE inhibition, % at 9.99 µM | DENV2-infected cells, cytopathic effect rescue, plate reader | AID 651640 | hit rate 1.7% among 350,000; in the data active = CPE inhibition above about 20%, passing the limit was not always enough; inconclusive = no clear call, values can overlap the other calls; tested in BHK-21 cells;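 note: 0% = median of neutral control wells and 100% = median of positive control wells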
The depositor's hits bear a star; ? = inconclusive; / = no result shown; ! = repeats disagree.

SMILES	CAL PDZ FP-1	CAL PDZ FP-2	S100A4 MyoIIA	SIRT5 inh	ERAP1 inh	DENV2 CPE
N#Cc1ccc(-c2ccc([C@@H]3[C@H](CO)N4CCCCN(S(=O)(=O)c5ccccc5)C[C@@H]34)cc2)cc1	/	/	-3	-2	-2	23*
O=C(c1ccncc1)N1C[C@H]2[C@@H](c3ccccc31)[C@@H](CO)N2C(=O)c1ccccn1	/	/	-7	-1	-2	5
O=C(C[C@H]1CC[C@H](NC(=O)C2CCC2)[C@@H](CO)O1)NC1CCC1	/	/	11	-2	-2	40*
CC(C)C#Cc1ccc([C@@H]2[C@H](CO)N3C(=O)CN(C(=O)NC4CCCC4)C[C@@H]23)cc1	/	/	-38	25*	-1	1
COc1ccc2c3c(n(C)c2c1)[C@H](CO)N(C(C)=O)CC31CN(C(=O)C2CC2)C1	/	/	/	/	/	66*
C[C@@H]1CN([C@H](C)CO)C(=O)Cc2cc(NS(=O)(=O)c3ccccc3)ccc2O[C@H]1CN(C)Cc1ccc(-c2ccccc2)cc1	/	/	7	15*	-3	0
O=C1CSC(c2ccc([N+](=O)[O-])cc2)N1CCN1CCCCC1 (centres undefined)	-1	44*	1	-2	0	-2
C[C@@H]1CN([C@@H](C)CO)C(=O)c2cc(NS(=O)(=O)c3cccs3)ccc2O[C@@H](C)CCCCO[C@@H]1CN(C)C	/	/	0	2	0	20*
Cc1ccc(Cc2c(-c3ccc(F)cc3)nc3cc(C)ccn23)cc1	/	/	-7	15*	-1	-3
Cc1noc(C)c1S(=O)(=O)Nc1cccc2c1O[C@H](CN(C)S(=O)(=O)c1c(C)noc1C)[C@H](C)CN([C@@H](C)CO)C2=O	/	/	-28	-5	-3	-7
C[C@@H]1CN([C@@H](C)CO)C(=O)Cc2cc(NC(=O)Nc3cccc4ccccc34)ccc2O[C@H]1CN(C)Cc1ccc(Oc2ccccc2)cc1	/	/	0	-4	-2	-4
CC(C)NC(=O)N(C)C[C@@H]1Oc2ccc(NC(=O)Cc3ccccc3)cc2C(=O)N([C@@H](C)CO)C[C@H]1C	/	/	-8	-3	2	-3
Cc1noc(C)c1S(=O)(=O)Nc1ccc2c(c1)CC(=O)N([C@@H](C)CO)C[C@H](C)[C@H](CN(C)Cc1ccccc1)O2	/	/	3	-4	0	8
CO[C@H]1CN(C)C(=O)c2ccc(NC(=O)Nc3cccc(Cl)c3)cc2OC[C@H](C)N(C(=O)Nc2c(C)noc2C)C[C@@H]1C	/	/	-3	0	-1	19
CCCC#Cc1ccc2c(c1)O[C@@H](CN(C)C(=O)Nc1ccccc1F)[C@H](C)CN([C@@H](C)CO)S2(=O)=O	/	/	-3	17*	-2	3
COc1ccc(NC(=O)Nc2ccc3c(c2)C(=O)N([C@H](C)CO)C[C@H](C)[C@@H](CN(C)S(=O)(=O)c2ccc(C)cc2)O3)cc1	/	/	3	7	-2	2
COC(=O)c1ccc(C)c(NC(=O)CSc2sc3c(O)cc(=O)[nH]c3c2C#N)c1	-3	-8	-6	19*	-2	2
Cc1cc(C)n2nc(SCc3cccc(S(=O)(=O)N(C)C)c3)nc2n1	/	43*	0	1	-3	-2
C[C@H]1CN([C@@H](C)CO)C(=O)Cc2cc(NC(=O)CCCCCC(=O)Nc3ccccc3N)ccc2O[C@@H]1CN(C)Cc1ccc(-c2ccccc2)cc1	/	/	0	-2	2	-19
COc1ccccc1NC(=O)C1CCN(C(=O)NCc2ccccc2)CC1	0	56*	-1	-2	3	?
C[C@H](CO)N1C[C@H](C)[C@@H](CN(C)Cc2ccccc2)Oc2ccc(NC(=O)Nc3ccccc3)cc2CC1=O	/	/	-8	6	1	25*
CC(=O)NC[C@H]1[C@@H](c2ccc(C3=CCCCC3)cc2)[C@@H](CO)N1C(=O)NC(C)C	/	/	/	/	/	55*
CC(C)NC(=O)Nc1cccc2c1O[C@H](CN(C)Cc1ccc3c(c1)OCO3)[C@@H](C)CN([C@H](C)CO)C2=O	/	/	5	8	1	-1
CO[C@@H]1CN(C)C(=O)c2ccc(NC(C)=O)cc2OC[C@@H](C)N(C(=O)CC2CC2)C[C@H]1C	/	/	11	-7	0	14
Cc1noc(C)c1S(=O)(=O)Nc1ccc2c(c1)C(=O)N([C@@H](C)CO)C[C@H](C)[C@@H](CN(C)Cc1ccc(C(F)(F)F)cc1)OCCCC[C@@H](C)O2	/	/	-3	25*	0	0
SMILES	CAL PDZ FP-1	CAL PDZ FP-2	S100A4 MyoIIA	SIRT5 inh	ERAP1 inh	DENV2 CPE
CCCNC(=O)N1C[C@@H](O)COC[C@@H]2O[C@@H](CC(=O)NCc3ccncn3)CC[C@H]21	/	/	-2	-4	0	0
C/C=C/c1ccc2c(c1)[C@H]1[C@H](CCN1C(=O)Cc1cccnc1)[C@H](CO)N2C	/	/	-1	4	-2	?
COc1ccc(N2CCN(Cc3nc4c(c(=O)[nH]c(=O)n4C)n3Cc3cccc(Cl)c3)CC2)cc1	1	/	3	0	-2	98*
Cn1cnc(CCNC(=O)C[C@H]2CC[C@H]3[C@@H](COC[C@@H](O)CN3C(=O)C3CC3)O2)c1	/	/	85*	-1	-1	-17
CCCC#Cc1ccc([C@H]2[C@@H](CO)N3C(=O)CN(C(=O)Nc4ccc(F)cc4)C[C@@H]23)cc1	/	/	1	-2	1	11
COc1ccc(NC(=O)N2CCCCN3[C@@H](CO)[C@H](c4ccc(C#Cc5ccccc5)cc4)[C@@H]3C2)cc1	/	/	-5	-1	3	-4
CCCNC(=O)N1[C@@H]2CNC[C@H]1C2c1ccc(-c2cccc(C#N)c2)cc1 (some centres undefined)	/	/	-6	2	-2	21*!
COCCNC(=O)C1CCCN(C(=O)c2cc(C)nn2C(C)(C)C)CC1 (centres undefined)	/	/	-14	/	-3	21*
CN(C)S(=O)(=O)c1ccc(C(=O)NCC[N+]2(C)CCCCCC2)o1	0	-5	0	-2	41*	5
CCCN(C)C[C@@H]1Oc2cc(C#C[C@@H](C)O)ccc2S(=O)(=O)N([C@H](C)CO)C[C@@H]1C	/	/	-8	-6	1	1
C[C@H](CO)N1C[C@H](C)[C@H](CN(C)C(=O)Nc2ccccc2)Oc2ncc(-c3ccc(F)cc3)cc2C1=O	/	/	3	3	1	5
Cc1ccc(N2NC(=O)/C(=C/c3ccc(-c4ccc(Cl)c(C(=O)O)c4)o3)C2=O)cc1C	0	/	4	1	0	-3
COc1ccccc1NC(=S)NNC(=O)c1ccc(Cl)cc1Cl	-1	49*	/	/	/	/
Cc1nn(C)c(=O)c(N)c1-c1cc(-c2ccc(Cl)c(Cl)c2)n[nH]1	/	/	-3	5	/	-1
CCc1nnc(NS(=O)(=O)c2ccc(N3C(=O)c4ccccc4C3=O)cc2)s1	-1	84*	5	-2	-1	-3
C[C@@H]1CN([C@@H](C)CO)C(=O)c2cc(-c3ccc(F)cc3)cnc2O[C@@H]1CN(C)Cc1cncnc1	/	/	6	1	-3	9
COc1ccc(CN(C)C[C@@H]2OCCCC[C@H](C)Oc3ccc(NS(=O)(=O)c4cn(C)cn4)cc3C(=O)N([C@@H](C)CO)C[C@H]2C)cc1	/	/	110*	-1	-1	-2
CCCNC(=O)N(C)C[C@@H]1Oc2ncc(-c3ccc(OC)cc3)cc2C(=O)N([C@@H](C)CO)C[C@H]1C	/	/	-1	-3	1	1

High-throughput results from PubChem.
